These results are taken from ChEMBL document CHEMBL4342470, “Detection of Active Granzyme A in NK92 Cells with Fluorescent Activity-Based Probe” (J Med Chem, 2020).

Active and inactive are the calls of the source. The calls are words filed in the database; no cut-off is given here.

Test [1] addresses T1, Granzyme A (Homo sapiens) (UniProt P12544).
T1 sequence (whole entry): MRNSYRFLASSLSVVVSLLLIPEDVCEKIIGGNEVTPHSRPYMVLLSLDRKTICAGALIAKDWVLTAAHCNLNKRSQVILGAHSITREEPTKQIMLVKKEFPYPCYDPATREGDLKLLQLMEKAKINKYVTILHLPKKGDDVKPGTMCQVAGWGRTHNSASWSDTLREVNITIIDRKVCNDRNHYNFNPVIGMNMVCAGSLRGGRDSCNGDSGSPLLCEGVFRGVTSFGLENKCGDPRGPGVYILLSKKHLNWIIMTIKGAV
Nature of the test: Binding affinity to Granzyme A active form (unknown origin) expressed in Pichia pastoris by Western blot analysis. An outline of the steps:
(§1)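 Active GrA or proenzyme diluted to 250 nM final in pH 7.5 assay buffer, with or without 1 h preincubation with 1 μM diphenyl phosphonate inhibitor at 37 °C. Probe added at 500 nM final for another 1 h, then SDS/DTT, SDS-PAGE and transfer. Probe read at 658 nm, anti-GrA rabbit monoclonal with Alexa 488 secondary.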

Test [2] addresses T1, Granzyme A (Homo sapiens). Nature of the test: Binding affinity to Granzyme A (unknown origin) expressed in Pichia pastoris assessed as appearance of fluorescent 35 kDa species at enzyme to probe ratio was 1:1 incubated for 5 mins by SDS-PAGE based in-gel detection method. In outline: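 Recombinant GrA (Pichia pastoris) at 250 nM with 250 nM Cy5 probe (1:1) in Tris/NaCl/CaCl2/Tween-20 buffer pH 7.5, 37 °C, for 0–120 min. Reduced in SDS/DTT at 95 °C, run on 4–12% Bis-Tris SDS-PAGE, transferred to nitrocellulose, fluorescence read at 658 nm.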

Test [3] concerns the target Granzyme B (Homo sapiens) (UniProt P10144). Nature of the test: Inhibition of Granzyme B (unknown origin) expressed in Pichia pastoris using GrBref substrate by spectrofluorometry relative to control. In outline: (§2)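 Each enzyme preincubated 30 min at 37 °C with 10 μM compound, then its matched ACC substrate added (SK15 for GrA, GrKref, GrBref, Ac-KVPL-ACC for GrM, and the PR3 and hNE substrates). Enzyme levels: GrK 488 nM, GrB 18 nM, GrM 74 nM, hNE 3.3 nM, PR3 3.4 nM. Reference substrates at 200 μM. Fluorescence read at 355/460 nm; residual activity relative to an untreated enzyme control.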

Test [4] concerns the target T1, Granzyme A (Homo sapiens). Nature of the test: Binding affinity to Granzyme A in human NK92 cells at 1 uM measured 30 mins to 2 hrs post dose by SDS-PAGE analysis. It is filed as cell-based.
In test [5] the target is T1, Granzyme A (Homo sapiens). Nature of the test: Inhibition of Granzyme A (unknown origin) expressed in Pichia pastoris using SK15 substrate by spectrofluorometry relative to control. An outline of the steps:
as §2

Test [6] concerns the target T2, Myeloblastin (Homo sapiens) (UniProt P24158).
T2 sequence (whole entry): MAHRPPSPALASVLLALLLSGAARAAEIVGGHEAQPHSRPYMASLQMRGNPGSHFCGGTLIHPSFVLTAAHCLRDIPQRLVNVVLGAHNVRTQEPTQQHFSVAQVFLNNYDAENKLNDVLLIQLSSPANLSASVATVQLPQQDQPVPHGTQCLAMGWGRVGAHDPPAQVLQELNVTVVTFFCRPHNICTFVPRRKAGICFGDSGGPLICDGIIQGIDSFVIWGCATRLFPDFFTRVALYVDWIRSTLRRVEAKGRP
Nature of the test: Inhibition of PR3 (unknown origin) expressed in Pichia pastoris using Ac-Glu(O-Bzl)-Lys(Ac)-Hyp(Bzl)-Nva-ACC substrate by spectrofluorometry relative to control. In outline:
as §2

For test [7], the target named is T1, Granzyme A (Homo sapiens). Nature of the test: Binding affinity to Granzyme A zymogen form (unknown origin) expressed in Pichia pastoris by Western blot analysis. An outline of the steps: as §1
On the technique in general: Immunoblotting shows a protein as a band on a membrane.

Test [8] addresses T1, Granzyme A (Homo sapiens). Nature of the test: Binding affinity to Granzyme A (unknown origin) expressed in Pichia pastoris assessed as minimum concentration needed for GrA labeling at enzyme to probe ratio was 1:1 incubated for 5 to 30 mins by SDS-PAGE based in-gel detection method. In outline:
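Recombinant GrA (Pichia pastoris), 250 nM, with probe at 10–500 nM for 30 min at 37 °C in pH 7.5 Tris/NaCl/CaCl2/Tween-20 buffer. SDS/DTT reduction, 4–12% Bis-Tris SDS-PAGE, transfer, and probe fluorescence at 658 nm, used to estimate the lowest labeling concentration.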

In test [9] the target is T3, Neutrophil elastase (Homo sapiens) (UniProt P08246).
T3 sequence (whole entry): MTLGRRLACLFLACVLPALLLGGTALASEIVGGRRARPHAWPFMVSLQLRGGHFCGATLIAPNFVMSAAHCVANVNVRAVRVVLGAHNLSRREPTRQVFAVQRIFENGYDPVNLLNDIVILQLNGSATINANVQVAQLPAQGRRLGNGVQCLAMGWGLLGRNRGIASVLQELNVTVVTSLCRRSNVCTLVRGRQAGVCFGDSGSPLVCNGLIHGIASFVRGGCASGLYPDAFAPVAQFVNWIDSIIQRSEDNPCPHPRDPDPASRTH
Nature of the test: Inhibition of human neutrophil elastase expressed in Pichia pastoris using Ac-Arg(NO)2-Glu(Bzl)-Oic-Abu-ACC substrate by spectrofluorometry relative to control. In outline: as §2

Test [10] has as its target T4, Granzyme M (Homo sapiens) (UniProt P51124).
T4 sequence (whole entry): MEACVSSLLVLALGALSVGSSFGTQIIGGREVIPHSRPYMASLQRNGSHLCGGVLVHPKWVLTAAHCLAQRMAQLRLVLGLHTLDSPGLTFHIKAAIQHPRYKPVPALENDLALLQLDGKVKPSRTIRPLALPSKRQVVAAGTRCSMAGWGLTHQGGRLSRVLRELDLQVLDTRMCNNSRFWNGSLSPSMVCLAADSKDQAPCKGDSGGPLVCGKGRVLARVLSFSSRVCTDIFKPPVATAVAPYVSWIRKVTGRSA
Nature of the test: Inhibition of Granzyme M (unknown origin) expressed in Pichia pastoris using Ac-Lys-Val-Pro-Leu-ACC substrate by spectrofluorometry relative to control. An outline of the steps: as §2

The target in test [11] is T1, Granzyme A (Homo sapiens). Nature of the test: Binding affinity to Granzyme A zymogen form (unknown origin) expressed in Pichia pastoris at 500 nM in presence of 1 uM compound 3 by Western blot analysis. In outline: as §1
Test [12] concerns the target T1, Granzyme A (Homo sapiens). Nature of the test: Inhibition of Granzyme A (unknown origin) expressed in Pichia pastoris assessed as second- order inhibition rate constant (Kobs/I ratio) pre-incubated with SK15 substrate for 15 mins before enzyme addition by spectrofluorometry. An outline of the steps: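 Recombinant GrA at 350 nM, pre-warmed at 37 °C, added to SK15 substrate that had been preincubated 15 min at 37 °C with varied inhibitor or probe (inhibitor range 714–333 nM, SK15 10 μM). Tris/NaCl/CaCl2/Tween-20 buffer, pH 7.5. AMC-type fluorescence at 355/460 nm under pseudo-first-order conditions to give kobs/I. Mean of at least three experiments with standard deviation.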

The target of test [13] is T5, Granzyme K (Homo sapiens) (UniProt P49863).
T5 sequence (whole entry): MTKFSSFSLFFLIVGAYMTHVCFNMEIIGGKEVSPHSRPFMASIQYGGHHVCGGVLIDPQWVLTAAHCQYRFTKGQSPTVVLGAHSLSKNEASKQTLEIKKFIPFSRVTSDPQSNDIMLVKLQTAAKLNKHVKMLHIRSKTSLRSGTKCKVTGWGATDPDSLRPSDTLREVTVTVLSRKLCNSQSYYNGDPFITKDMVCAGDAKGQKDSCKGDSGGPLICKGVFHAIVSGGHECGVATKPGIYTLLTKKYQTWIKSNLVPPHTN
Nature of the test: Inhibition of Granzyme K (unknown origin) expressed in Pichia pastoris using GrKref substrate by spectrofluorometry relative to control. To be noted: concentration not given here. In outline:
as §2

For test [14], the target named is T1, Granzyme A (Homo sapiens). Nature of the test: Binding affinity to Granzyme A in human NK92 cells at 1 uM treated 1 hr after GrA covalent inhibitor methyl 4-[(3S)-3-[[2-[(2S)-2-[(1-diphenoxyphosphoryl-4-guanidinobutyl)carbamoyl]-2,3,3a,4,5,6,7,7a-octahydroindol-1-yl]-2-oxoethyl]carbamoyl]-3,4-dihydro-1H-isoquinolin-2-yl]-4-oxobutanoate dosing and measured 30 mins to 2 hrs post dose by SDS-PAGE analysis. In kind it is cell-based.

Test [15] has as its target T1, Granzyme A (Homo sapiens). Nature of the test: Binding affinity to Granzyme A in human NK92 cells at 250 nM to 2 uM incubated for 1 hr by SDS-PAGE based in-gel detection assay. It is filed as cell-based.
The target in test [16] is T1, Granzyme A (Homo sapiens). Nature of the test: Binding affinity to Granzyme A active form (unknown origin) expressed in Pichia pastoris at 500 nM in presence of 1 uM methyl 4-[(3S)-3-[[2-[(2S)-2-[(1-diphenoxyphosphoryl-4-guanidinobutyl)carbamoyl]-2,3,3a,4,5,6,7,7a-octahydroindol-1-yl]-2-oxoethyl]carbamoyl]-3,4-dihydro-1H-isoquinolin-2-yl]-4-oxobutanoate by Western blot analysis. In outline:
as §1

Chain of Granzyme B (Homo sapiens) (P10144 whole entry): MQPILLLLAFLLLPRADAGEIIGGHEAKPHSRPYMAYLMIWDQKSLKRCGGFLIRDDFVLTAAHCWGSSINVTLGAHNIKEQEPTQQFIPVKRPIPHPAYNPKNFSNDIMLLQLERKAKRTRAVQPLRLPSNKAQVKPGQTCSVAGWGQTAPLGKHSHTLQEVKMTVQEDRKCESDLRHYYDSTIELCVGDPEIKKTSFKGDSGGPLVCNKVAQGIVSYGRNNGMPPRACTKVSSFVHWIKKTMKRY

`CN1\C(=C/C=C/C=C/C2N(CCCCCC(=O)NCCCCCC(=O)N3Cc4ccccc4C[C@H]3C(=O)NCC(=O)N3C4CCCCC4C[C@H]3C(=O)NC(CCCNC(=N)N)P(=O)(Oc3ccccc3)Oc3ccccc3)c3ccccc3C2(C)C)C(C)(C)c2ccccc21` (stereo partly specified): the result in test [1], in [2], in test [4] and in test [15] was Active. Besides, the inhibition entry in test [3], in test [5], in test [6], in test [9] and in test [10] was “inactive” in each case. The outcome in test [7], in [11], in [14] and in test [16] was inactive. In addition, the MEC in [8] was 50 nM. For the same compound, the Ratio in test [12] was determined as 3520 s⁻¹ M⁻¹. Further, the inhibition – broadly, how much of the control response was suppressed – in test [13] stood at 3%.
